This is an account of results in PubChem BioAssay.

The source made the active and inactive calls.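 Rule for the calls, unless noted: active = GFP response above 150% of the DMSO level; inconclusive = fewer than 70 events counted for a yeast strain; inactive = the rest.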

Test [1] in a line: hit retest on RPL19A-GFP reporter strain – cell-based, S. cerevisiae, flow cytometry, cherry picks, mother/daughter gates, confirmation (AID 2270;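 active = GFP response below 50% of the DMSO control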). Particulars: 3 h, at 10 µM, stronger effect = lower value, 100 = same GFP as DMSO wells. (In general: Flow cytometry measures light scatter and fluorescence of single cells or particles in a stream.)
Test [2] is described as follows: yeast TOR pathway reporter LAP4-GFP change – cell-based, cherry picks, flow cytometry, mother/daughter gates, confirmation (AID 2271;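 active = GFP response above 150% of the DMSO control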;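 note: ratio of sample to DMSO plate mean so 100% equals DMSO level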). Particulars: S. cerevisiae LAP4-GFP strain, 3 h, at 10 µM, stronger effect = higher value, 100 means same as DMSO control. The method in brief:
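System: GFP-fusion yeast strain | Input: Yeast cells seeded at OD600 of 0.2 | Technique: HT flow cytometry, GFP fluorescence channel | Read-out: % GFP response vs DMSO | Dosing: Single test-compound dose, 10 µM final | Controls: Positive rapamycin (400 ng/mL), negative DMSO | Times: 3 h treatment at 30 °C with rotation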

Test [3] in a line: TOR pathway reporter MEP2-GFP, retest of hits – S. cerevisiae, flow cytometry GFP, cherry picks, confirmation (AID 2272;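 active = GFP response above 150% of the DMSO control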;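 note: ratio of well signal to plate DMSO mean so 100% equals DMSO level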). The note with it: S. cerevisiae MEP2-GFP strain, 3 h, at 10 µM, stronger effect = higher value.
Test [4] is described as follows: yeast AGP1-GFP fluorescence change, single-dose – cell-based, flow cytometry, S. cerevisiae, cherry picks, confirmation (AID 2273).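 Note: median GFP channel fluorescence over the whole cell population gate.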 The note with it: S. cerevisiae AGP1-GFP strain, 3 h, at 10 µM.
Test [5] can be described thus: TOR pathway CIT2 reporter hit retest – S. cerevisiae, GFP fusion, cherry picks, mother/daughter gates, confirmation (AID 2274). Particulars: S. cerevisiae CIT2-GFP strain, flow cytometry, 3 h, at 10 µM, stronger effect = higher value.
Where [6] appears, read: measured here: daughter cell gate.
The mark [7] stands for this setting: measured here: mother cell gate.
[8] abbreviates: measured here: daughter cell gate response.
The mark [9] stands for this setting: measured here: mother cell gate response.

Turning to `COc1cc(C2CC(c3cccnc3)=NN2c2ccc(F)cc2)cc(OC)c1OC` (stereo not drawn), the GFP response vs DMSO is 98.2% (inactive) in test [1], 98.4% in test [1] (setting [6]), 95.2% in test [1] (setting [7]) and 101% (inactive) in test [3]. Besides, the GFP response relative to DMSO in test [2] is 95.3% (inactive); in test [2] (setting [8]), 94.4%; in test [2] (setting [9]), 95.4%. Also, the GFP response, % of DMSO in test [4] is 102% (inactive); in test [5] it was 98.6% (inactive); in test [5] (setting [6]), 97.6%; in test [5] (setting [7]), 96%.
For `O=C(COC(=O)c1n[nH]c2ccccc12)c1ccc(F)c(F)c1`, the GFP response vs DMSO in test [1] is 97.1% (inactive); in test [1] (setting [6]), 98.7%; in test [1] (setting [7]), 96.3%; in test [3] it was 103% (inactive). In addition, the GFP response relative to DMSO was 104% (inactive) in test [2], 97.5% in test [2] (setting [8]) and 106% in test [2] (setting [9]). The GFP response, % of DMSO in test [4] was 97% (inactive); in test [5] it was 98.6% (inactive); in test [5] (setting [6]), 101%; in test [5] (setting [7]) it was 98.2%.
In the case of `CCS(=O)(=O)N1N=C(c2ccc(NS(C)(=O)=O)cc2)CC1c1ccccc1` (stereo not drawn), the GFP response vs DMSO in test [1] was 99.8% (inactive); in test [1] (setting [6]), 98.4%; in test [1] (setting [7]), 99%; in test [3], 108% (inactive). The GFP response relative to DMSO is 101% (inactive) in test [2], 104% in test [2] (setting [8]) and 99.5% in test [2] (setting [9]). The GFP response, % of DMSO was 106% (inactive) in test [4], 101% (inactive) in test [5], 103% in test [5] (setting [6]) and 103% in test [5] (setting [7]).
Turning to `CC(C)c1nnc(NC(=O)c2nc(S(=O)(=O)Cc3ccc(F)cc3)ncc2Cl)s1`, the GFP response vs DMSO in test [1] is 95.8% (inactive); in test [1] (setting [6]), 96%; in test [1] (setting [7]), 96.9%; in test [3] it was 99.5% (inactive). Also, the GFP response relative to DMSO in test [2] is 101% (inactive); in test [2] (setting [8]), 102%; in test [2] (setting [9]) it was 99.5%. Further, the GFP response, % of DMSO in test [4] was 102% (inactive); in test [5], 99.3% (inactive); in test [5] (setting [6]), 100%; in test [5] (setting [7]) it was 100%.
On to `COc1ccc(N=Cc2nc(-c3ccccc3)oc2OC(C)=O)cc1`, for which the GFP response vs DMSO is 100% (inactive) in test [1], 99.1% in test [1] (setting [6]), 101% in test [1] (setting [7]) and 95.4% (inactive) in test [3]. The GFP response relative to DMSO in test [2] is 107% (inactive); in test [2] (setting [8]) it was 96.5%; in test [2] (setting [9]), 111%. In addition, the GFP response, % of DMSO in test [4] was 94% (inactive); in test [5] it was 90.7% (inactive); in test [5] (setting [6]) it was 90.9%; in test [5] (setting [7]), 88.6%.
Regarding `COc1cccc(C(=O)C(C#N)=C(SC)SC)c1`, the GFP response vs DMSO in test [1] was 108% (inactive); in test [1] (setting [6]), 102%; in test [1] (setting [7]) it was 106%; in test [3] it was 97.8% (inactive). For the same molecule, the GFP response relative to DMSO was 123% (inactive) in test [2], 108% in test [2] (setting [8]) and 126% in test [2] (setting [9]). Moreover, the GFP response, % of DMSO in test [4] was 95.7% (inactive); in test [5], 80.8% (inactive); in test [5] (setting [6]), 80.1%; in test [5] (setting [7]), 79.4%.
With `Cc1ccsc1C(=O)N(Cc1nnc(-c2ccccc2Cl)o1)C1CC1`, the GFP response vs DMSO in test [1] was 95.8% (inactive); in test [1] (setting [6]), 97.3%; in test [1] (setting [7]) it was 95.2%; in test [3], 103% (inactive). Also, the GFP response relative to DMSO in test [2] was 98.9% (inactive); in test [2] (setting [8]) it was 96%; in test [2] (setting [9]), 100%. Besides, the GFP response, % of DMSO in test [4] is 102% (inactive); in test [5], 100% (inactive); in test [5] (setting [6]) it was 99.3%; in test [5] (setting [7]), 99.3%.
In the case of `CC(=O)Nc1ccc(NC(=O)c2ccccc2F)cc1`, the GFP response vs DMSO in test [1] was 99.8% (inactive); in test [1] (setting [6]), 100%; in test [1] (setting [7]), 98.6%; in test [3] it was 99% (inactive). Further, the GFP response relative to DMSO in test [2] is 94.4% (inactive); in test [2] (setting [8]), 94.2%; in test [2] (setting [9]) it was 94.1%. In addition, the GFP response, % of DMSO in test [4] is 100% (inactive); in test [5], 103% (inactive); in test [5] (setting [6]), 101%; in test [5] (setting [7]), 99.3%.
In the case of `COc1ccc(NC(=O)/C(C#N)=C/c2ncc([N+](=O)[O-])n2C)c(OC)c1`, the GFP response vs DMSO was 97.2% (inactive) in test [1], 95.1% in test [1] (setting [6]), 99.8% in test [1] (setting [7]) and 169% (inactive) in test [3]. Besides, the GFP response relative to DMSO in test [2] was 151% (active); in test [2] (setting [8]), 138%; in test [2] (setting [9]) it was 162%. Moreover, the GFP response, % of DMSO in test [4] was 99.5% (inactive); in test [5], 134% (inactive); in test [5] (setting [6]) it was 132%; in test [5] (setting [7]) it was 136%.
As to `N/C(=N\OC(=O)c1ccccc1Cl)c1ccc(Cl)cc1`, the GFP response vs DMSO is 101% (inactive) in test [1], 101% in test [1] (setting [6]), 101% in test [1] (setting [7]) and 108% (inactive) in test [3]. Besides, the GFP response relative to DMSO was 135% (inactive) in test [2], 115% in test [2] (setting [8]) and 135% in test [2] (setting [9]). Besides, the GFP response, % of DMSO in test [4] was 77.2% (inactive); in test [5], 130% (inactive); in test [5] (setting [6]), 117%; in test [5] (setting [7]), 132%.
On to `O=C1Nc2ccc(Br)cc2/C1=C/C1CC=CCC1` (stereo not drawn), for which the GFP response vs DMSO in test [1] was 106% (inactive); in test [1] (setting [6]), 100%; in test [1] (setting [7]), 105%; in test [3] it was 133% (inactive). Also, the GFP response relative to DMSO was 131% (inactive) in test [2], 122% in test [2] (setting [8]) and 135% in test [2] (setting [9]). Further, the GFP response, % of DMSO in test [4] is 111% (inactive); in test [5], 108% (inactive); in test [5] (setting [6]) it was 108%; in test [5] (setting [7]), 104%.
Regarding `COc1cccc(C(=O)Nc2ccccc2)c1`, the GFP response vs DMSO is 98.2% (inactive) in test [1], 97.4% in test [1] (setting [6]), 96.7% in test [1] (setting [7]) and 105% (inactive) in test [3]. Besides, the GFP response relative to DMSO in test [2] was 106% (inactive); in test [2] (setting [8]) it was 102%; in test [2] (setting [9]), 106%. The GFP response, % of DMSO in test [4] was 95.2% (inactive); in test [5], 94% (inactive); in test [5] (setting [6]), 93.6%; in test [5] (setting [7]), 92.6%.
For `CSc1ccc(-c2cc(=O)c3ccccc3o2)cc1`, the GFP response vs DMSO in test [1] is 92% (inactive); in test [1] (setting [6]) it was 89.3%; in test [1] (setting [7]), 92.5%; in test [3], 95.2% (inactive). For the same molecule, the results for the GFP response relative to DMSO in test [2], in test [2] (setting [8]) and in test [2] (setting [9]) were 117% (inactive), 110% and 118%, respectively. Moreover, the GFP response, % of DMSO in test [4] was 90.5% (inactive); in test [5] it was 84.7% (inactive); in test [5] (setting [6]), 81.6%; in test [5] (setting [7]), 84.8%.
